ChEMBL document CHEMBL1142150, “Inhibitors of nonhousekeeping functions of the apicoplast defy delayed death in Plasmodium falciparum” (Antimicrob Agents Chemother, 2007)
pIC50: −log10 of the molar value. ≈ marks a conversion by molar mass, not a printed value. Calls of active or inactive are those of the source. The rule behind the calls is not given here.

Key:
Plasmodium falciparum [1] = experiment: Inhibition of Plasmodium falciparum FCK2 growth as [3H]hypoxanthine uptake after 96 hrs; assay type: functional, organism-based
How it was run: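 Ring-synchronized FCK2 at 2 to 3% hematocrit, 1 to 2% initial parasitemia, exposed to a range of inhibitor concentrations for the first 48 h only, in duplicate. [3H]hypoxanthine then added for a further 48 h, followed by harvest and scintillation counting. IC50/MIC90 from nonlinear fit of parasitemia relative to untreated (100%) against log concentration.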

Plasmodium falciparum [2] = experiment: Inhibition of Plasmodium falciparum FCK2 growth as [3H]hypoxanthine uptake after 48 hrs; assay type: functional, organism-based
How it was run: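 Ring-synchronized FCK2 in human O+ erythrocytes, 2 to 3% hematocrit, 1 to 2% initial parasitemia. Cultured 48 h with [3H]hypoxanthine and a range of inhibitor concentrations, inhibitor refreshed in new medium every 24 h, in duplicate. Cells harvested onto glass fibre filters for scintillation counting. IC50/MIC90 from nonlinear fit of parasitemia relative to untreated (100%) against log concentration.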

Plasmodium falciparum [3] = experiment: Reduction in Plasmodium falciparum FCK2 in human erythrocyte culture after 48 hrs; assay type: functional, organism-based
How it was run: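 FCK2 synchronized with sorbitol, at ring stage, in O+ erythrocytes (2–3% hematocrit, 1–2% parasitemia). Cells were exposed to an inhibitor dilution series with [3H]hypoxanthine for 48 h, with fresh inhibitor every 24 h, in duplicate. Harvested onto glass-fiber filters for scintillation counting. Parasitemia was taken relative to untreated (100%), and IC50/MIC90 were fitted by nonlinear regression against log concentration.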

Plasmodium falciparum [4] = experiment: Decrease in Plasmodium falciparum FCK2 in erythrocytes at 5 uM after 84 hrs; assay type: functional, organism-based
How it was run: (§1)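 Ring-stage synchronized FCK2 in human O+ erythrocytes at 10% hematocrit and 3% starting parasitemia, with medium changed every 24 h. Inhibitor was present either throughout (96 h) or for the first 48 h only, in triplicate. Giemsa thin smears were read every 12 h, counting at least 10 fields of about 200 cells. Parasitemia is infected RBC over total RBC; parasites lacking an intact membrane or stained cytoplasm were scored dead.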

Plasmodium falciparum [5] = experiment: Reduction in Plasmodium falciparum FCK2 in human blood cell culture after 96 hrs; assay type: functional; parameters: scale not given: the % may be the effect or the level left
How it was run: (§2)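 Ring-stage synchronized FCK2 (2–3% hematocrit, 1–2% parasitemia) was treated with an inhibitor dilution series for the first 48 h only, in duplicate. [3H]hypoxanthine was then added for a further 48 h (96 h total) before filter harvest and scintillation counting. Percent parasitemia was set relative to untreated controls, and IC50/MIC90 were fitted by nonlinear regression against log concentration.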

Plasmodium falciparum [6] = experiment: Inhibition of Plasmodium falciparum FCK2 second cycle growth in erythrocytes at 48 hrs; assay type: functional, organism-based; how it was run: as §2
Plasmodium falciparum [7] = experiment: Reduced apicoplast genome copy number in Plasmodium falciparum FCK2 after 48 hrs; assay type: functional
Plasmodium falciparum [8] = experiment: Inhibition of fatty acid biosynthesis in Plasmodium falciparum FCK2 as decreased [1,2-14C]acetate uptake at 10 uM after 2 hrs; assay type: functional, organism-based
Plasmodium falciparum [9] = experiment: Reduced apicoplast genome copy number in Plasmodium falciparum FCK2 after 96 hrs; assay type: functional
Plasmodium falciparum [10] = experiment: Reduced apicoplast DNA/nuclear DNA ratio in Plasmodium falciparum FCK2 at 500 uM after 72 hrs by competitive PCR; assay type: functional, organism-based
Plasmodium falciparum [11] = experiment: Reduced apicoplast DNA/nuclear DNA ratio in Plasmodium falciparum FCK2 at 100 uM after 72 hrs by competitive PCR; assay type: functional
How it was run: (§3)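 FCK2 cultures were treated for 72 h, then saponin-lysed, and genomic DNA was kit-purified. Competitive PCR for eftu (apicoplast) and fabI (nuclear) used deletion-mutant plasmid standards diluted in calf thymus DNA, run for 25 cycles at 95/50/72°C. Products were quantified by ethidium-stained gel densitometry, and copy number was taken at equal band intensity. Groups were compared by two-tailed Student t test.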

Plasmodium falciparum [12] = experiment: Decrease in Plasmodium falciparum FCK2 in erythrocytes at 50 uM after 84 hrs; assay type: functional, organism-based; how it was run: as §1
Plasmodium falciparum [13] = experiment: Reduced apicoplast DNA/nuclear DNA ratio in Plasmodium falciparum FCK2 at 100 nM after 72 hrs by competitive PCR; assay type: functional, organism-based
Plasmodium falciparum [14] = experiment: Reduced apicoplast DNA/nuclear DNA ratio in Plasmodium falciparum FCK2 at 25 uM after 72 hrs by competitive PCR; assay type: functional, organism-based
Plasmodium falciparum [15] = experiment: Reduced apicoplast DNA/nuclear DNA ratio in Plasmodium falciparum FCK2 at 1 mM after 72 hrs by competitive PCR; assay type: functional, organism-based; how it was run: as §3
Plasmodium falciparum [16] = experiment: Reduced apicoplast DNA/nuclear DNA ratio in Plasmodium falciparum FCK2 at 10 uM after 72 hrs by competitive PCR; assay type: functional
Plasmodium falciparum [17] = experiment: Inhibition of fatty acid biosynthesis in Plasmodium falciparum FCK2 as [1,2-14C]acetate uptake during first asexual cycle at 10 uM after 24 hrs; assay type: functional, organism-based

Structure (SMILES) | pIC50 (Plasmodium falciparum [1]) | MIC90 (Plasmodium falciparum [1]) | pIC50 (Plasmodium falciparum [2]) | MIC90 (Plasmodium falciparum [2]) | other results
C/C=C/C/C=C/CCC(=O)[C@H]1O[C@H]1C(N)=O [CERULENIN] | 4.77 | 52.3 µM (≈ 11.7 µg/mL) | 4.82 | 64.9 µM (≈ 14.5 µg/mL) | –
CO[C@H]1/C=C/O[C@@]2(C)Oc3c(C)c(O)c4c(O)c(c(/C=N/N5CCN(C)CC5)c(O)c4c3C2=O)NC(=O)/C(C)=C\C=C\[C@H](C)[C@H](O)[C@@H](C)[C@@H](O)[C@@H](C)[C@H](OC(C)=O)[C@@H]1C [RIFAMPIN] | 6.72 | 2 µM (≈ 1.65 µg/mL) | 5.38 | 110 µM (≈ 90.2 µg/mL) | Activity (Plasmodium falciparum [3]): inactive; Activity (Plasmodium falciparum [4]): Active; Activity (Plasmodium falciparum [5]): 10%; Activity (Plasmodium falciparum [6]): Active
Oc1cc(Cl)ccc1Oc1ccc(Cl)cc1Cl [TRICLOSAN] | 5.92 | 10.2 µM (≈ 2.95 µg/mL) | 5.96 | 15.8 µM (≈ 4.57 µg/mL) | Activity (Plasmodium falciparum [7]): inactive; Activity (Plasmodium falciparum [8]): Active; Activity (Plasmodium falciparum [9]): inactive
CC(Oc1ccc(Oc2cnc3cc(Cl)ccc3n2)cc1)C(=O)O (stereo unspecified) [QUIZALOFOP] | 3.17 | 1950 µM (≈ 672 µg/mL) | 3.24 | 3090 µM (≈ 1070 µg/mL) | –
O=C(O)c1cc(Oc2ccc(C(F)(F)F)cc2Cl)ccc1[N+](=O)[O-] [ACIFLUORFEN] | 3.34 | 692 µM (≈ 250 µg/mL) | 3.28 | 871 µM (≈ 315 µg/mL) | –
CC(Oc1ccc(Oc2ncc(C(F)(F)F)cc2Cl)cc1)C(=O)O (stereo unspecified) [HALOXYFOP] | 4.01 | 346 µM (≈ 125 µg/mL) | 3.97 | 346 µM (≈ 125 µg/mL) | Activity (Plasmodium falciparum [10]): inactive
CN(C)[C@@H]1C(O)=C(C(N)=O)C(=O)[C@@]2(O)C(O)=C3C(=O)c4c(O)cccc4[C@@](C)(O)[C@H]3C[C@@H]12 [TETRACYCLINE] | 5.66 | 26.9 µM (≈ 12 µg/mL) | 3.87 | 562 µM (≈ 250 µg/mL) | Activity (Plasmodium falciparum [3]): inactive; Activity (Plasmodium falciparum [11]): 0.1; Activity (Plasmodium falciparum [12]): Active; Activity (Plasmodium falciparum [5]): 10%; Activity (Plasmodium falciparum [6]): Active
CCN(CC)CCCC(C)Nc1ccnc2cc(Cl)ccc12 (stereo unspecified) [CHLOROQUINE] | – | 0.011 µM (≈ 0.00352 µg/mL) | – | 0.011 µM (≈ 0.00352 µg/mL) | Activity (Plasmodium falciparum [13]): inactive
O=C(N[C@H](CO)[C@H](O)c1ccc([N+](=O)[O-])cc1)C(Cl)Cl [CHLORAMPHENICOL] | 4.95 | 190 µM (≈ 61.6 µg/mL) | 3.38 | 1020 µM (≈ 331 µg/mL) | Activity (Plasmodium falciparum [3]): inactive; Activity (Plasmodium falciparum [12]): inactive; Activity (Plasmodium falciparum [5]): 10%
C[C@@H]1C[C@@H]([C@H](O)CC2CC(=O)NC(=O)C2)C(=O)[C@@H](C)C1 [CYCLOHEXIMIDE] | 7.00 | 0.48 µM (≈ 0.135 µg/mL) | 6.82 | 0.73 µM (≈ 0.205 µg/mL) | Activity (Plasmodium falciparum [13]): inactive
Oc1ccc(Cl)cc1Oc1ccc(Cl)c2cccnc12 | – | – | – | – | Activity (Plasmodium falciparum [14]): inactive
CC(Oc1ccc(Oc2ccc(C(F)(F)F)cn2)cc1)C(=O)O (stereo unspecified) [FLUAZIFOP] | 2.83 | 5750 µM (≈ 1880 µg/mL) | 2.81 | 6920 µM (≈ 2260 µg/mL) | –
C[C@@H]1C[C@H]2O[C@@H]2/C=C\C=C\C(=O)Cc2c(Cl)c(O)cc(O)c2C(=O)O1 [RADICICOL] | 5.25 | 60.2 µM (≈ 22 µg/mL) | 5.14 | 46.8 µM (≈ 17.1 µg/mL) | –
CC(=O)CC(=O)CCC(=O)O [SUCCINYLACETONE] | 1.76 | 51300 µM (≈ 8110 µg/mL) | 1.75 | 58900 µM (≈ 9310 µg/mL) | Activity (Plasmodium falciparum [15]): inactive
CCC[C@@H]1C[C@@H](C(=O)N[C@@H]([C@H]2O[C@H](SC)[C@H](O)[C@@H](O)[C@H]2O)[C@H](C)Cl)N(C)C1 [CLINDAMYCIN] | 8.89 | 6 µM (≈ 2.55 µg/mL) | 3.54 | 537 µM (≈ 228 µg/mL) | Activity (Plasmodium falciparum [16]): 0.4; Activity (Plasmodium falciparum [7]): 0.65; Activity (Plasmodium falciparum [3]): inactive; Activity (Plasmodium falciparum [4]): inactive; Activity (Plasmodium falciparum [17]): inactive; Activity (Plasmodium falciparum [9]): 0.42; Activity (Plasmodium falciparum [5]): 10%
